Screens from PubChem BioAssay.
MKP-1 inh = human dual specificity phosphatase 1 inhibition | inhibition, %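 (compounds tested at a single concentration somewhere between 10 and 100 µM)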 | 65,000 tested, 0.15% active | recombinant MKP-1, OMFP hydrolysis fluorescence | P28562 | AID 374;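 active = inhibition above about 50%, limit read from the data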;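 also: 0% = DMSO max control wells and 100% = wells with enzyme stopped by NaOH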
JNK3 blocker = blocks human JNK3 kinase activity. P53779. purified JNK3 kinase activity, HTS. inhibition, % at 8 µM. 60,000 tested, 0.61% active; in the data active = inhibition above about 17%;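 also: 0% = DMSO and 100% = reference inhibitor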
Target sequence (P53779 whole entry, looked up): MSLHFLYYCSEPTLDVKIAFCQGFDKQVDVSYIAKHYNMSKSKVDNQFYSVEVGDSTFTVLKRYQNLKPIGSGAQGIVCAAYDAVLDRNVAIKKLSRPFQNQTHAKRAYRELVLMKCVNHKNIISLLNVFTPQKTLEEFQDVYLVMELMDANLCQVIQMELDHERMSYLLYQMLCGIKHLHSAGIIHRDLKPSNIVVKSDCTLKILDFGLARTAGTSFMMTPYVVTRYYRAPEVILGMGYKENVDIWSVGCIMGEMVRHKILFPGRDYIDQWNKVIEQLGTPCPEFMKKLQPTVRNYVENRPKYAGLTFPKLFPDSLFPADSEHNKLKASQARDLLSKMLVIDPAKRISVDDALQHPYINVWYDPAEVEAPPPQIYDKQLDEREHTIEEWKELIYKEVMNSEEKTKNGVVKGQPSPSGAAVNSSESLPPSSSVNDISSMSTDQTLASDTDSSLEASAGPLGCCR
Hsp90 inh = displaces geldanamycin probe from tumor Hsp90; 64,000 tested, 0.35% active; AID 429; inhibition, % at 30 µM; NCI-N417 lysate Hsp90, Cy3B-geldanamycin FP displacement; P07900;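 active = inhibition above 50%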;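 also: 0% = tracer plus lysate wells and 100% = tracer alone without lysate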
RORA act = RORA (human) activation. P35398. CHO-K1 Gal4-RORA LBD luciferase reporter, luminescence; percent increase over mock-subtracted basal signal. activation, % at 10 µM. 65,000 tested, 1.5% active. AID 560;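 active = activation above the mean of all tested compounds plus 3 SD, cut at about 49% in these data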;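 also: 0% = DMSO-treated RORA cells and 100% = added signal equal to DMSO minus mock-transfected cells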
SF-1 act = SF-1 (human) activation; CHO-K1 Gal4-SF-1 LBD luciferase reporter; % increase over DMSO SF-1-specific signal; activation, % at 10 µM; 65,000 tested, 1.9% active; AID 522;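 active = activation above the mean activation of all tested compounds plus 3 SD, cut at about 50% in these data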
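Assay system – CHO-K1 cells with Gal4–hSF-1 LBD chimera plus Gal4-driven luciferase · Quantity – 4,000 cells per well · Times – compound added 1 h post-seeding, 20 h exposure at 37 °C, 5% CO2 · Measured by – luciferase light emission · Benchmarks – DMSO and mock-transfected background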
Cdc25B inh = human M-phase inducer phosphatase 2 inhibition | P30305 | recombinant Cdc25B, OMFP fluorescence Ex485/Em525 | inhibition, %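 (compounds tested at 10 µM final in the well)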 | 65,000 tested, 0.1% active | AID 368; in the data active = inhibition above about 50%
Numbers without * were called inactive; nt = no result given. Only some compounds are listed: those with a hit (about 3.4% of all), similar ones and a draw of the others.

SMILES	MKP-1 inh	JNK3 blocker	Hsp90 inh	RORA act	SF-1 act	Cdc25B inh
COc1cc2c(cc1NC(=O)c1ccc3c(c1)OCO3)oc1ccccc12	8.9	0.5	3.1	16.9	53.6*	-4.6
O=c1cc(O)cc(/C=C/c2ccc(O)c(O)c2)o1	nt	nt	83.1*	nt	nt	nt
O=C(NC1CCCC1)c1cccnc1N1CCCCCC1	8.4	33.7*	-1.3	-31.7	-3.0	-22.0
Cc1cccc2sc(NC(=O)c3ccc(Cl)s3)nc12	1.4	-6.2	-1.7	22.7	49.8*	-29.8
Cc1cc(Br)ccc1NC(=O)CNC(=O)CN(C)Cc1nc2ccccc2c(=O)[nH]1	7.0	4.9	-1.1	-5.0	4.9	-9.9
CCCCC1CCC(/C(N)=N/O)CC1 (configuration not stated)	-9.7	1.5	-0.8	22.9	11.7	-2.1
COc1ccccc1-c1ccc(NC2CCCCC2)nn1	26.7	-2.9	-5.8	27.2	80.5*	-5.8
CCOc1ccc(OCC)c(NC(=O)C2CCCN(S(=O)(=O)c3cnc[nH]3)C2)c1 (configuration not stated)	-2.3	1.9	-0.8	-3.8	-2.2	2.3
Cc1csc(NC(=O)CSc2nc3ccccc3c(=O)[nH]2)n1	-29.7	1.6	-1.4	-11.8	-0.8	-3.6
c1ccc2c(c1)NC1(CCCCC1)n1c-2nc2ccccc21	-22.6	-3.4	-3.1	52.9*	31.0	-6.7
C=C/C(C)=C/[C@@]1(C)SC(=O)C(C)=C1O	nt	nt	-1.8	nt	nt	nt
Cc1ccccc1OCc1nc(-c2ccc(NC(=O)c3ccco3)cc2)no1	15.8	nt	-7.0	58.2*	27.9	-8.0
c1ccc(-n2nc3c(ccc4cnnc43)[nH]2)cc1	-1.8	30.0*	-2.6	54.7*	35.8	2.3
O=C(Oc1cccc2cccnc12)c1cccs1	4.0	-0.6	-1.9	-32.8	-29.0	-4.7
O=C(Nc1ccc2c(c1)OCCO2)c1ccc(S(=O)(=O)N2CCCCC2)cc1	-22.5	-2.8	1.8	16.9	13.7	10.4
CCOC(=O)CSc1nc2cc(OCC)ccc2cc1C#N	6.2	0.9	-13.5	53.3*	2.1	5.2
O=C(CCN1CCCCC1)c1ccc2c(c1)OCCO2	34.9	3.8	1.5	-18.9	-11.8	-0.9
CN(C)C=Nc1c(Br)cc(Br)c2nonc12	-11.5	3.4	52.7*	-6.6	-6.3	-1.7
C[C@H](Cc1ccccc1)Nc1ncnc2c1ncn2[C@@H]1O[C@H](CO)[C@H](O)C1O (some centres not stated)	nt	nt	1.6	nt	nt	nt
CCCCCC(O)CCCC(=O)O (configuration not stated)	nt	nt	0.1	nt	nt	nt
CCOC(=O)C(Oc1ccc(=O)n(-c2ccccc2)n1)C(C)=O (configuration not stated)	2.0	2.4	-5.3	-5.2	-2.7	-8.8
O=C1C(=C(O)c2ccccc2)C(=O)c2ccccc21	5.9	-9.4	-3.0	-15.6	-0.4	-8.2
CC(C)CNS(=O)(=O)c1ccc(C(=O)Nc2ccc3c(c2)OCCO3)cc1	12.2	-2.9	2.7	73.2*	9.0	-1.2
Cc1ccc(-c2nnc(SCC(=O)Nc3ccc(S(=O)(=O)N4CCCCCC4)cc3)o2)cc1	-15.1	6.4	0.7	-19.9	-21.5	-6.9
C1CCN(c2nc3nonc3nc2N2CCCCC2)CC1	-4.2	3.1	-0.9	18.7	-13.3	-1.1
SMILES	MKP-1 inh	JNK3 blocker	Hsp90 inh	RORA act	SF-1 act	Cdc25B inh
Cc1ccc(N=Cc2nc(-c3ccco3)oc2O)cc1	-13.6	5.5	-2.4	46.8	104.0*	1.5
O=C(Nc1cccc(NC(=O)C2CC3CCCC(C2)C3=O)n1)C1CC2CCCC(C1)C2=O (configuration not stated)	5.1	-3.8	-7.2	-10.7	-0.6	7.3
O=C(Nc1ccc2c(c1)OCCO2)c1ccccc1F	6.1	-3.2	1.2	-29.8	1.6	-2.3
CCCCc1noc2c1/C(=N\O)CC(c1ccccc1)C2 (configuration not stated)	-17.3	4.0	-3.0	71.7*	32.3	-7.9
COc1ccc(-c2nc(SC)n(C(=O)c3ccco3)n2)cc1	6.7	5.5	-3.3	30.0	58.0*	-4.2
CC(C)c1nc(N2CCN(C(=O)c3ccccc3)CC2)c(C#N)c2c1COC(C)(C)C2	-2.5	9.1	-3.3	17.6	53.3*	-4.1
Cc1ccc2oc(=O)c3cc(C(=O)N4CCN(c5ncccn5)CC4)sc3c2c1	15.2	7.0	-2.7	-13.3	-7.0	1.5
Cc1cccc(C)c1OCC(O)CNS(=O)(=O)c1ccccc1C(=O)N1CCCCC1 (configuration not stated)	-12.8	0.1	-4.3	-2.7	1.5	1.5
COc1ccc(-c2noc(Cc3ccccc3OC)n2)cc1	-1.9	-3.0	0.1	-6.6	21.5	-2.4
CN=CC1=C(O)CC(C)(C)CC1=O	-6.6	1.4	2.3	-26.8	6.2	7.4
Cc1nc2c3cnn(-c4ccc(C)c(C)c4)c3ncn2n1	-5.6	2.1	-5.5	43.8	65.1*	3.5
Brc1ccc(-c2cn3cccnc3n2)cc1	-12.7	2.5	-3.3	53.0*	37.9	-11.0
Cc1noc(C(=O)Nc2sc3c(c2C#N)CCC3)c1Cl	-0.7	2.0	-1.9	52.0*	47.7	0.2
O=C(Nc1cccc(F)c1)c1c(F)c(F)c(F)c(F)c1F	11.9	-3.6	2.1	-33.9	-8.1	2.4
O=C(CCn1cnc2ccccc2c1=O)Nc1ccc(S(=O)(=O)N2CCCC2)cc1	2.7	26.6*	-0.1	12.7	-15.7	-12.6
Cc1ccc(S(=O)(=O)N2CCC(C(=O)N3CCC(C(=O)NCc4cccnc4)CC3)CC2)cc1	32.8	1.9	-1.9	-9.4	-12.2	1.4
CC(C)(C)c1ccc(-c2conc2N)cc1	-0.7	1.3	0.4	23.0	51.6*	-2.4
CCN1CCN(c2ncnc3c2cnn3-c2ccccc2)CC1	-0.1	0.2	-0.7	46.2	56.5*	-3.4
CCOC(=O)CSc1nc(-c2ccncc2)ccc1C#N	-20.9	2.9	2.1	16.5	80.5*	-17.8
COc1ccc(NC(=O)CN(C)S(=O)(=O)c2cccs2)cc1	-0.1	-7.0	1.1	51.0*	21.7	9.9
CCCN1c2cccc3cccc(c23)S1(=O)=O	4.9	nt	nt	-11.3	-12.2	-7.2
CN(C(=O)CSc1nnc(-c2ccco2)o1)C1CCCCC1	3.5	-2.3	0.5	50.1*	29.1	0.6
Cc1cccc(C)c1NC(=O)N1CCC(N2CCCCC2)CC1	-6.2	-0.7	-0.5	-0.8	-15.2	-13.6
CN(C)c1cccc(C(=O)Nc2cccc(F)c2)c1	17.9	-11.0	4.9	46.0	58.2*	0.3
CCOC(=O)c1ccccc1NC(=O)c1cccc2c1C(=O)N(C1CCN(C(=O)OCC)CC1)C2	10.7	2.9	-3.4	-12.2	-9.1	-12.5
CCC(C(=O)Nc1cc(C)nn1-c1nc(C)cc(C)n1)c1ccccc1 (configuration not stated)	33.0	-8.8	-0.6	-1.1	2.1	66.3*
COc1ccc(OC)c(NC(=O)C2C3C=CC(C3)C2C(=O)NCc2ccccn2)c1 (configuration not stated)	1.9	-3.9	5.3	12.7	11.4	7.5
